≈ marks a conversion by molar mass, not a printed value. Calls of active or inactive are those of the source. The rule behind the calls is not given here.
How the values were obtained:
[1] = system: Staphylococcus epidermidis; test: Antibacterial activity against Staphylococcus epidermidis MTCC3615 by broth microdilution assay; format: functional
Procedure, shortened: (§1)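 Broth microdilution per CLSI; 5×10^5 cfu/mL bacteria in LB broth; compounds from DMSO stocks, final DMSO under 0.6%, with DMSO control. Plates incubated at the strain's recommended growth temperature and time; growth read as OD600.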

[2] = system: Staphylococcus aureus; test: Antibacterial activity against Staphylococcus aureus MTCC737 measured after 6 hrs by broth microdilution assay; format: functional; settings: MTCC737, 6 h; procedure, shortened: as §1
[3] = Antibacterial activity against Arthrobacter chlorophenolicus A6MTCC3706 by broth microdilution assay; format: functional; settings: Pseudarthrobacter chlorophenolicus; procedure, shortened: as §1
[4] = system: Escherichia coli; test: Antibacterial activity against Escherichia coli MTCC1916 by broth microdilution assay; format: functional; procedure, shortened: as §1
[5] = system: Pseudomonas aeruginosa; test: Antibacterial activity against Pseudomonas aeruginosa MTCC1688 by broth microdilution assay; format: functional; procedure, shortened: as §1
[6] = system: HEK293; test: Cytotoxicity against HEK293 cells measured after 24 hrs by MTT assay; format: cell-based; settings: Homo sapiens, HEK293, 24 h
Procedure, shortened: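 HEK 293 cells, 4000/well, seeded overnight in DMEM + 10% FBS at 37°C in CO2; compound dose series for 24 h (final DMSO <0.5%, DMSO-only control). MTT at 1 mg/mL final for 3 h, formazan dissolved in DMSO, absorbance 595 nm; IC50 from triplicate OD data.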

[7] = Binding affinity to pCDNA 3.1 (unknown origin) assessed as DNA condensation at 5:1 compound to DNA ratio measured after 16 hrs by EtBr staining agarose gel shift assay
Procedure, shortened: (§2)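 pCDNA3.1 plasmid (amplified in E. coli DH5α), 40 µM, in 50 mM NaP pH 7, 10 mM NaCl, mixed with compound at set compound:DNA base-pair ratios; 16 h at 37°C. Run on 1% agarose at 50 V ~3 h, stained with EtBr 1 µg/mL for 5 min, imaged.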

[8] = system: DNA; test: Inhibition of ethidium bromide binding to Staphylococcus aureus DNA by fluorescence assay; format: nucleic-acid assay
Procedure, shortened: (§3)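 Fluorescence intercalator displacement: S. aureus genomic DNA 10 µM plus EtBr 5 µM in 10 mM NaP pH 7, 10 mM NaCl, 1% DMSO, at 25 and 37 °C; titrated with 2.5–100 µM compound. Excitation 480 nm, emission 520–700 nm, inner-filter corrected, triplicates; Stern–Volmer analysis, F0/F = 1 + Ksv[Q].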

[9] = system: DNA; test: Inhibition of ethidium bromide binding to Staphylococcus aureus DNA assessed as Stern-Volmer quenching constant by fluorescence assay; format: nucleic-acid assay; procedure, shortened: as §3
[10] = system: Calf thymus DNA; test: Binding affinity to calf thymus DNA by isothermal titration calorimetric analysis; format: nucleic-acid assay; settings: Bos taurus
[11] = system: Calf thymus DNA; test: Binding affinity to calf thymus DNA assessed as appearance of induced CD at […] by circular dichroism method; format: nucleic-acid assay; settings: Bos taurus
[12] = Binding affinity to pCDNA 3.1 (unknown origin) assessed as DNA unwinding effect at 1:1 compound to DNA ratio measured after 16 hrs by EtBr staining agarose gel shift assay; procedure, shortened: as §2
[13] = system: Calf thymus DNA; test: Binding affinity to calf thymus DNA assessed as change in B-DNA structure at 265 nm by circular dichroism method; format: nucleic-acid assay; settings: Bos taurus
[14] = Binding affinity to pCDNA 3.1 (unknown origin) assessed as DNA unwinding effect up to 6:1 compound to DNA ratio measured after 16 hrs by EtBr staining agarose gel shift assay; procedure, shortened: as §2
[15] = system: Calf thymus DNA; test: Binding affinity to calf thymus DNA assessed as appearance of induced CD at 15 to 60 uM by circular dichroism method; format: nucleic-acid assay; settings: Bos taurus
[16] = system: Calf thymus DNA; test: Binding affinity to calf thymus DNA assessed as change in B-DNA structure at 15 to 60 uM by circular dichroism method; format: nucleic-acid assay; settings: Bos taurus
[17] = Solubility of the compound in pH 7 phosphate buffer at 100 uM by UV absorption spectra analysis; format: physicochemical; settings: pH 7, 100 µM
[18] = system: DNA; test: Binding affinity to Escherichia coli pBR322 DNA assessed as DNA compaction up to 5:1 compound to DNA ratio by atomic force microscopic analysis; format: nucleic-acid assay
Procedure, shortened: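 Supercoiled pBR322 plasmid treated with compound at [compound]:[DNA bp] ratios from 0.5:1 up to 5:1, imaged by AFM; DNA height measured.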

[19] = Binding affinity to pCDNA 3.1 (unknown origin) assessed as DNA unwinding effect at 1:1 to 5:1 compound to DNA ratio measured after 16 hrs by EtBr staining agarose gel shift assay; procedure, shortened: as §2
[20] = Selectivity index, ratio of IC50 for HEK293 cells to MIC for Staphylococcus aureus MTCC737; format: toxicity; settings: human, read-out: Selectivity Index
[21] = Binding affinity to pCDNA 3.1 (unknown origin) assessed as DNA unwinding effect at 5:1 compound to DNA ratio measured after 16 hrs by EtBr staining agarose gel shift assay; procedure, shortened: as §2

Compound | MIC [1] [µg/mL] | MIC [2] [µg/mL] | MIC [3] [µg/mL] | MIC [4] [µg/mL] | MIC [5] [µg/mL] | IC50 [6] [µg/mL] | further results
CN(C)CCCNc1nc2cc([N+](=O)[O-])ccc2nc1NCc1ccc(Br)cc1 | 3.45 (≈ 7.51 µM) | 3.45 (≈ 7.51 µM) | 2.29 (≈ 4.99 µM) | 4.59 (≈ 9.99 µM) | > 230 | 9.63 (≈ 21 µM) | –
CN1CCN(CCCNc2nc3cc([N+](=O)[O-])ccc3nc2NCc2ccc(C(F)(F)F)cc2)CC1 | 3.78 (≈ 7.51 µM) | 3.78 (≈ 7.51 µM) | 1.76 (≈ 3.5 µM) | 3.78 (≈ 7.51 µM) | > 250 | 9.53 (≈ 18.9 µM) | –
O=[N+]([O-])c1ccc2nc(NCc3ccc(C(F)(F)F)cc3)c(N3CCNCC3)nc2c1 | 4.32 (≈ 9.99 µM) | 3.03 (≈ 7.01 µM) | 4.32 (≈ 9.99 µM) | 4.32 (≈ 9.99 µM) | 10.8 (≈ 25 µM) | 9.61 (≈ 22.2 µM) | –
COc1ccccc1CNc1nc2ccc([N+](=O)[O-])cc2nc1NCCCN(C)C | 6.16 (≈ 15 µM) | 8.21 (≈ 20 µM) | 6.16 (≈ 15 µM) | > 200 | > 200 | 36.1 (≈ 88 µM) | –
CN(C)CCCNc1nc2cc([N+](=O)[O-])ccc2nc1NCc1ccc(Cl)c(C(F)(F)F)c1 | 0.96 (≈ 1.99 µM) | 1.69 (≈ 3.5 µM) | 1.69 (≈ 3.5 µM) | 7.24 (≈ 15 µM) | > 240 | 3.26 (≈ 6.75 µM) | –
CN(C)CCCNc1nc2cc([N+](=O)[O-])ccc2nc1NCc1ccc(Cl)cc1 | 6.22 (≈ 15 µM) | 3.11 (≈ 7.5 µM) | 2.49 (≈ 6 µM) | > 207 | > 207 | 10.7 (≈ 25.9 µM) | –
CN(C)CCCNc1nc2cc([N+](=O)[O-])ccc2nc1NCc1cc(C(F)(F)F)cc(C(F)(F)F)c1 | 0.52 (≈ 1.01 µM) | 1.03 (≈ 1.99 µM) | 1.81 (≈ 3.5 µM) | > 250 | > 250 | 4.32 (≈ 8.36 µM) | Activity [7]: Active; inhibition [8]: Dose-dependent effect; KSV [9]: 2 ×10⁴ /M; Ka [10]: 9.9 ×10⁴ /M; Activity [11]: Dose-dependent effect; Activity [12]: Active; Activity [13]: Dose-dependent effect
CN(C)CCCNc1nc2cc([N+](=O)[O-])ccc2nc1NCc1cccc(Br)c1 | 2.29 (≈ 4.99 µM) | 4.59 (≈ 9.99 µM) | 2.29 (≈ 4.99 µM) | 4.59 (≈ 9.99 µM) | 13.8 (≈ 30 µM) | 3.66 (≈ 7.97 µM) | –
Cc1ccccc1CNc1nc2ccc([N+](=O)[O-])cc2nc1NCCCN(C)C | 7.89 (≈ 20 µM) | 4.93 (≈ 12.5 µM) | 6.9 (≈ 17.5 µM) | 75.6 (≈ 192 µM) | > 200 | 27.6 (≈ 70 µM) | –
CN(C)CCCNc1nc2cc([N+](=O)[O-])ccc2nc1NCc1ccccc1C(F)(F)F | 2.24 (≈ 4.99 µM) | 3.36 (≈ 7.49 µM) | 2.91 (≈ 6.49 µM) | 68.3 (≈ 152 µM) | > 224 | 24.7 (≈ 55 µM) | –
CN(C)CCCCNc1nc2cc([N+](=O)[O-])ccc2nc1NCc1ccc(C(F)(F)F)cc1 | 3.47 (≈ 7.5 µM) | 3.47 (≈ 7.5 µM) | 3.47 (≈ 7.5 µM) | 2.31 (≈ 4.99 µM) | > 230 | 9.73 (≈ 21 µM) | –
O=[N+]([O-])c1ccc2nc(NCc3ccc(C(F)(F)F)cc3)c(N3CCCCC3)nc2c1 | > 200 | > 200 | > 200 | > 200 | > 200 | > 200 | Activity [14]: inactive; Activity [10]: inactive; Activity [15]: inactive; Activity [16]: inactive; solubility [17]: Soluble; Activity [18]: inactive
CN1CCN(c2nc3cc([N+](=O)[O-])ccc3nc2NCc2ccc(C(F)(F)F)cc2)CC1 | 4.46 (≈ 9.99 µM) | 4.46 (≈ 9.99 µM) | 4.46 (≈ 9.99 µM) | > 220 | > 220 | 6.99 (≈ 15.7 µM) | –
CN(C)CCCNc1nc2cc([N+](=O)[O-])ccc2nc1NCc1cccc(C(F)(F)F)c1 | 0.89 (≈ 1.98 µM) | 0.89 (≈ 1.98 µM) | 1.57 (≈ 3.5 µM) | 34.3 (≈ 76.5 µM) | > 200 | 7.99 (≈ 17.8 µM) | Activity [19]: Active; inhibition [8]: Dose-dependent effect; KSV [9]: 1.7 ×10⁴ /M; selectivity ratio [20]: 9; Ka [10]: 3.06 ×10⁴ /M; Activity [11]: Dose-dependent effect; Activity [13]: Dose-dependent effect
CN(C)CCCNc1nc2cc([N+](=O)[O-])ccc2nc1NCc1ccccc1 | 13.3 (≈ 35 µM) | 11.4 (≈ 30 µM) | 7.6 (≈ 20 µM) | 114 (≈ 300 µM) | 57 (≈ 150 µM) | 2.74 (≈ 7.2 µM) | –
CN(C)CCCNc1nc2cc([N+](=O)[O-])ccc2nc1NCc1cc(F)cc(C(F)(F)F)c1 | 1.63 (≈ 3.49 µM) | 0.93 (≈ 1.99 µM) | 2.33 (≈ 5 µM) | 35 (≈ 75 µM) | > 235 | 2.67 (≈ 5.72 µM) | –
Cc1ccc(CNc2nc3ccc([N+](=O)[O-])cc3nc2NCCCN(C)C)cc1 | 3.94 (≈ 9.99 µM) | 5.92 (≈ 15 µM) | 2.76 (≈ 7 µM) | 110 (≈ 279 µM) | > 200 | 15.8 (≈ 40 µM) | –
COc1ccc(CNc2nc3ccc([N+](=O)[O-])cc3nc2NCCCN(C)C)cc1 | 5.13 (≈ 12.5 µM) | 10.3 (≈ 25 µM) | 4.1 (≈ 9.99 µM) | > 200 | > 200 | 38.6 (≈ 94 µM) | –
CS[C@@H]1SC[C@H]2C(=O)N(C)[C@@H](C(C)C)C(=O)OC[C@@H](NC(=O)c3cnc4ccccc4n3)C(=O)N[C@@H](C)C(=O)N(C)[C@@H]1C(=O)N(C)[C@@H](C(C)C)C(=O)OC[C@@H](NC(=O)c1cnc3ccccc3n1)C(=O)N[C@@H](C)C(=O)N2C | 0.02 (≈ 0.0182 µM) | 0.04 (≈ 0.0363 µM) | 0.07 (≈ 0.0636 µM) | 21 (≈ 19.1 µM) | > 200 | 0.014 (≈ 0.0127 µM) | –
CN(C)CCCNc1nc2cc([N+](=O)[O-])ccc2nc1NCc1ccccc1Br | 4.59 (≈ 9.99 µM) | 3.45 (≈ 7.51 µM) | 2.76 (≈ 6.01 µM) | > 230 | > 230 | 51.9 (≈ 113 µM) | selectivity ratio [20]: 15
CN(C)CCCNc1nc2cc([N+](=O)[O-])ccc2nc1NCc1ccc(F)cc1 | 5.98 (≈ 15 µM) | 7.97 (≈ 20 µM) | 3.98 (≈ 9.99 µM) | 86.3 (≈ 217 µM) | > 200 | 4.28 (≈ 10.7 µM) | Activity [21]: Active
